Measured values: ChEMBL document CHEMBL1123839, “5-Acyl-3-substituted-benzofuran-2(3H)-ones as potential antiinflammatory agents” (1987)

How the values were obtained:
Assay type in all cases: functional
[1] = species: Cavia porcellus; assay: Tested for effect on the production of cyclooxygenase (COX) metabolite, TXB2 of arachidonic acid in guinea pig peritoneal polymorphonuclear neutrophils at 30 uM concentration
Method in brief: (§1)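 Guinea pig peritoneal PMNs were incubated with [14C]arachidonic acid and stimulated with calcium ionophore A23187. Compounds were tested at 30 μM in 0.1 N NaOH–Krebs Ringer bicarbonate buffer. Radiolabeled cyclooxygenase and lipoxygenase products were identified by HPLC and GC-MS, separated by TLC and quantified by automatic scanning.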

[2] = species: Cavia porcellus; assay: Tested for effect on the production of cyclooxygenase (COX) metabolite, PGE-2 (prostaglandin E2) of arachidonic acid in guinea pig peritoneal polymorphonuclear neutrophils at 30 uM concentration; method in brief: as §1
[3] = species: Cavia porcellus; assay: Tested for effect on the production of Lipoxygenase (LO) metabolite, 5,12-diHETE in guinea pig peritoneal polymorphonuclear neutrophils at 30 uM concentration; method in brief: as §1
[4] = tested on: Rattus norvegicus; assay: Antiinflammatory activity was assessed by the ability to improve the adjuvant induced arthritis in left secondary lesion in rats at oral doses, 33 mg/kg (volume change in the injected paw measured from day 9 to day 18)
[5] = species: Rattus norvegicus; assay: Antiinflammatory activity was assessed improvement of adjuvant induced arthritis in rats, determined by joint mobility of the paw; parameters: concentration or dose not given beside the values
Method in brief: (§2)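 Adjuvant arthritis was induced in female Sprague–Dawley rats (150–170 g, groups of six) by right-hind-paw plantar injection of killed tubercle bacillus in paraffin. Treatment was 33 mg/kg orally, daily for 14 days, starting the day before adjuvant. Joint involvement was scored as the angle through which the hind paws moved easily, given as percent change versus nontreated controls.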

[6] = species: Cavia porcellus; assay: Tested for effect on the production of cyclooxygenase (COX) metabolite, PGF2-alpha (prostaglandin F2-alpha) of arachidonic acid in guinea pig peritoneal polymorphonuclear neutrophils at 30 uM concentration; method in brief: as §1
[7] = tested on: Rattus norvegicus; assay: Antiinflammatory activity was assessed by the ability to improve the adjuvant induced arthritis in right primary lesion in rats at oral doses, 33 mg/kg (volume change in the injected paw measured from day 0 to day 8)
Method in brief: (§3)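 Female Sprague–Dawley rats (150–170 g), six per group. Arthritis induced by subcutaneous plantar injection of 0.125 mg killed tubercle bacillus in liquid paraffin into the right hind paw. Dosing was 33 mg/kg orally, daily for 14 days, starting the day before adjuvant. Paw volumes were measured by mercury plethysmography every 2–3 days over 18 days. Primary lesion: right paw, days 0–8. Secondary lesions: right and left (uninjected) paws, days 9–18. Areas under the time-course curves were compared with controls by ANOVA.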

[8] = species: Cavia porcellus; assay: Tested for effect on the production of Lipoxygenase (LO) metabolite, 5-HETE in guinea pig peritoneal polymorphonuclear neutrophils at 30 uM concentration; method in brief: as §1
[9] = tested on: Rattus norvegicus; assay: Ability to improve the adjuvant induced arthritis in right secondary lesion in rats at oral doses, 33 mg/kg; method in brief: as §3
[10] = tested on: Rattus norvegicus; assay: Antiinflammatory activity was assessed by the ability to improve the adjuvant induced arthritis rats was determined by joint mobility of the paw at oral doses, 33 mg/kg; method in brief: as §2
[11] = species: Rattus norvegicus; assay: Antiinflammatory activity was assessed by the ability to improve the adjuvant induced arthritis in right primary lesion in rats(volume change in the injected paw measured from day 0 to day 8); method in brief: as §3
[12] = species: Rattus norvegicus; assay: Antiinflammatory activity was assessed by the ability to improve the adjuvant induced arthritis in left secondary lesion in rats (volume change in the […] to day 18)
[13] = species: Rattus norvegicus; assay: Antiinflammatory activity was assessed by the ability to improve the adjuvant induced arthritis in right secondary lesion in rats (volume change in the injected paw measured from day 9 to day 18); method in brief: as §3
[14] = species: Cavia porcellus; assay: Tested for effect on the production of Lipoxygenase (LO) metabolite, 5,12-diHETE in guinea pig peritoneal polymorphonuclear neutrophils at 30 uM concentration; ND = no data; method in brief: as §1
[15] = tested on: Rattus norvegicus; assay: Antiinflammatory activity was assessed by the ability to improve the adjuvant induced arthritis in left secondary lesion in rats at oral doses, 33 mg/kg (volume change in the uninjected paw measured from day 9 to day 18); method in brief: as §3
[16] = species: Cavia porcellus; assay: Tested for effect on the production of Lipoxygenase (LOX) metabolite, 5-HETE in guinea pig peritoneal polymorphonuclear neutrophils at 30 uM concentration; method in brief: as §1

Row | Compound | Reduction [1] [%] | Reduction [2] [%] | Reduction [3] [%] | Reduction [4] [%] | Reduction [5] [%] | Reduction [6] [%] | Reduction [7] [%] | Reduction [8] [%] | Reduction [9] [%] | Reduction [10] [%] | Reduction [11] [%] | Reduction [12] [%] | Reduction [13] [%] | Reduction [14] [%] | Reduction [15] [%] | Reduction [16] [%]
1 | CCCCC1C(=O)Oc2ccc(C(=O)c3cccs3)cc21 (centres undefined) | 89 | 68 | 61 | -55 | -1 | 62 | 4 | 73 | -22 | – | – | – | – | – | – | –
2 | CCC(CC)(C(=O)O)c1cc(C(=O)c2cccs2)ccc1O | 90 | 54 | -18 | 45 | 38 | 50 | 6 | -21 | 22 | – | – | – | – | – | – | –
3 | O=C1Oc2ccc(C(=O)c3cccs3)cc2/C1=C/c1ccccc1 | 92 | 81 | -10 | 76 | – | 60 | 21 | -18 | 48 | 46 | – | – | – | – | – | –
4 | COc1ccc2c(c1)c(CC(=O)O)c(C)n2C(=O)c1ccc(Cl)cc1 [INDOMETHACIN] | 91 | 84 | -81 | – | 91 | 70 | – | -12 | – | – | 37 | 77 | 56 | – | – | –
5 | CC(C(=O)O)c1cc(C(=O)c2ccco2)ccc1O (centres undefined) | 87 | 87 | -17 | 13 | 7 | 61 | -31 | -14 | -5 | – | – | – | – | – | – | –
6 | CC(C(=O)O)c1cc(C(=O)c2ccc(F)cc2)ccc1O (centres undefined) | 74 | 46 | -8 | 56 | 33 | 49 | 22 | -1 | 32 | – | – | – | – | – | – | –
7 | CCC1C(=O)Oc2ccc(C(=O)c3cccs3)cc21 (centres undefined) | 90 | 79 | 9 | 81 | 52 | 62 | 13 | 20 | 51 | – | – | – | – | – | – | –
8 | Cc1ccc(C(=O)c2ccc3c(c2)C(C)C(=O)O3)s1 (centres undefined) | 86 | 65 | 15 | 36 | 15 | 28 | 10 | -3 | 19 | – | – | – | – | – | – | –
9 | CC1C(=O)Oc2ccc(C(=O)c3ccccc3)cc21 (centres undefined) | 82 | 71 | -10 | 52 | 29 | 56 | 5 | 10 | 35 | – | – | – | – | – | – | –
10 | CCCC1C(=O)Oc2ccc(C(=O)c3cccs3)cc21 (centres undefined) | 81 | 85 | 7 | 67 | 61 | 49 | 23 | -2 | 41 | – | – | – | – | – | – | –
11 | CC(C(=O)O)c1cc(C(=O)c2ccccc2)ccc1O (centres undefined) | 75 | 77 | -55 | 61 | 38 | 52 | 30 | -27 | 37 | – | – | – | – | – | – | –
12 | CC(C)(C)c1cc(/C=C2\C(=O)Oc3ccc(C(=O)c4cccs4)cc32)cc(C(C)(C)C)c1O | 26 | -14 | -8 | 8 | 17 | 6 | -28 | -11 | -7 | – | – | – | – | – | – | –
13 | O=C1Oc2ccc(C(=O)c3cccs3)cc2/C1=C/c1ccc(Cl)cc1 | 93 | 77 | 73 | -14 | 12 | 69 | -5 | 71 | -18 | – | – | – | – | – | – | –
14 | CC(C(=O)O)c1cc(C(=O)c2cccs2)ccc1O (centres undefined) | 89 | 76 | -84 | 35 | -15 | 76 | 39 | -68 | 34 | – | – | – | – | – | – | –
15 | CCC1(CC)C(=O)Oc2ccc(C(=O)c3cccs3)cc21 | 90 | 62 | -7 | 41 | 23 | 48 | 18 | 2 | 17 | – | – | – | – | – | – | –
16 | CCCCC(C(=O)O)c1cc(C(=O)c2cccs2)ccc1O (centres undefined) | 64 | 44 | 60 | 53 | 14 | 51 | 5 | 60 | 29 | – | – | – | – | – | – | –
17 | Cc1ccc(C(=O)c2ccc(O)c(C(C)C(=O)O)c2)s1 (centres undefined) | 82 | 54 | -36 | 29 | -16 | 49 | 13 | -69 | 11 | – | – | – | – | – | – | –
18 | C=CCOc1ccc(C(=O)c2cccs2)cc1C(C)C(=O)O (centres undefined) | 62 | 6 | – | 3 | -14 | 11 | 18 | -25 | -8 | – | – | – | – | -21 | – | –
19 | O=C(O)Cc1cc(C(=O)c2cccs2)ccc1O | 89 | 74 | -62 | – | 1 | 74 | 11 | -72 | 20 | – | – | – | – | – | 10 | –
20 | O=C1Cc2cc(C(=O)c3cccs3)ccc2O1 | 65 | 54 | -44 | -35 | 5 | 57 | 25 | -33 | 9 | – | – | – | – | – | – | –
21 | CC(C)(C(=O)O)c1cc(C(=O)c2cccs2)ccc1O | 90 | 80 | -23 | 46 | 26 | 55 | 4 | -20 | 20 | – | – | – | – | – | – | –
22 | NC1=NN(c2cccc(C(F)(F)F)c2)CC1 [BW-755C] | 90 | 79 | 40 | – | – | 82 | – | – | – | – | – | – | – | – | – | 45
